Laboratory results: ChEMBL document CHEMBL1139477, “Synthesis and evaluation of estrogen receptor ligands with bridged oxabicyclic cores containing a diarylethylene motif: estrogen antagonists of unusual structure” (J Med Chem, 2005)
The source made the active and inactive calls. The rule behind the calls is not given here.

Tests used:
[1] = target: T1, Estrogen receptor (Homo sapiens) (UniProt P03372); experiment: Displacement of [3H]estradiol from human ERalpha relative to estradiol
T1 sequence (whole entry): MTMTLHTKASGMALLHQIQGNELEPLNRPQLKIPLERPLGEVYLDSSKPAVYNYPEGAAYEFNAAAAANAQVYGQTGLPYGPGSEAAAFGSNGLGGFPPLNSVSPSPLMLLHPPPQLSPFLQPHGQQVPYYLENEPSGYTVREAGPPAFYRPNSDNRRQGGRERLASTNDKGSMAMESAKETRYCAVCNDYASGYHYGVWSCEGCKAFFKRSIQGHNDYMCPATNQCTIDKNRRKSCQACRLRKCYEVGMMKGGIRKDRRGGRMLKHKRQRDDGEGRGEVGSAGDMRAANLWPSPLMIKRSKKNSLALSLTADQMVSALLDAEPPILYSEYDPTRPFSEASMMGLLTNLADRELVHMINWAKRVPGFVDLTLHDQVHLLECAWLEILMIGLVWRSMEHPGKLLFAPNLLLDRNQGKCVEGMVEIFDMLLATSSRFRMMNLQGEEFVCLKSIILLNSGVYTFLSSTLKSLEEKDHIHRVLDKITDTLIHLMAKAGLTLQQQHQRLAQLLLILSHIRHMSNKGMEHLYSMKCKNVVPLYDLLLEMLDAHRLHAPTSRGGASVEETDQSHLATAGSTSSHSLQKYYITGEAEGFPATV

[2] = target: Estrogen receptor beta (Homo sapiens) (UniProt Q92731); experiment: Displacement of [3H]estradiol from human ERbeta relative to estradiol
[3] = target: Estrogen receptor (Homo sapiens) (UniProt Q92731+P03372); experiment: Ratio of RBA for human estrogen receptor alpha to RBA for human estrogen receptor beta; type: protein assay
[4] = target: T1, Estrogen receptor (Homo sapiens); experiment: Activity at ERalpha in human HEC1 cells assessed as antagonism of estradiol-activated transcription activation relative to estradiol; type: functional, cell-based; settings: HEC-1
Summary of the method: (§1)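 HEC-1 cells kept in phenol red MEM with 5% calf serum plus 5% fetal calf serum, then plated in phenol red-free Improved MEM with 5% charcoal dextran-treated calf serum. Lipofectin transfection for 5 h at 37 °C with full-length human ERα or ERβ vector, 2ERE-pS2-Luc and pCMV β-galactosidase control. Ligand, 10^-8 to 10^-5 M, given with 1 nM estradiol for 24 h. Luciferase read, as percent of 10^-9 M estradiol alone. Two or more experiments.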

[5] = target: Estrogen receptor beta (Homo sapiens) (UniProt Q92731); experiment: Activity at ERbeta in human HEC1 cells assessed as antagonism of estradiol-activated transcription activation relative to estradiol; type: functional, cell-based; settings: HEC-1; summary of the method: as §1

Sequence of Estrogen receptor (Homo sapiens) (UniProt Q92731+P03372) (Q92731 whole entry, looked up, one chain of several): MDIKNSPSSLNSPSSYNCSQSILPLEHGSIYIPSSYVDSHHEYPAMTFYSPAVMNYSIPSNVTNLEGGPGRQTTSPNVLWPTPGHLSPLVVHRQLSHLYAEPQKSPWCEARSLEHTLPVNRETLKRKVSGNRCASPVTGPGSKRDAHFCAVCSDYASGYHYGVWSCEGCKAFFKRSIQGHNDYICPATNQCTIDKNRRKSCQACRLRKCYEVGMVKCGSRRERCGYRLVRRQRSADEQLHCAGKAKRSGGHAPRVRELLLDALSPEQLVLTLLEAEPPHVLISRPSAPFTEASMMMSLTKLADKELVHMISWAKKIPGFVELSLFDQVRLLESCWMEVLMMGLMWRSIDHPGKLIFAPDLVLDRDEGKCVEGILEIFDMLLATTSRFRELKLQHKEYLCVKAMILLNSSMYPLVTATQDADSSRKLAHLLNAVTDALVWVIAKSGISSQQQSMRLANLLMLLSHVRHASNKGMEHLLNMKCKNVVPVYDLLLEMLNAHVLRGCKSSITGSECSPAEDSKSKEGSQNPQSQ
Sequence of Estrogen receptor beta (Homo sapiens) (Q92731 whole entry): as the sequence (Q92731 whole entry, looked up, one chain of several) above

Row | Structure (SMILES) | RBA [1] | RBA [2] | Ratio [3] | Activity [4] | Activity [5]
1 | O=C1C2C3OC(C(c4ccc(O)cc4)=C3c3ccc(O)cc3)C2C(=O)N1c1ccccc1 (configuration not stated) | 0.013% | 0.017% | 0.77 | – | –
2 | COc1ccc(C2=C(c3ccc(O)cc3)C3CC(S(=O)(=O)c4ccccc4)C2O3)cc1 (configuration not stated) | 0.068% | 0.066% | 1 | – | –
3 | CCS(=O)(=O)C1CC2OC1C(c1ccc(O)cc1)=C2c1ccc(O)cc1 (configuration not stated) | 0.1% | 0.077% | 1.3 | – | –
4 | CN1C(=O)C2C3OC(C(c4ccc(O)cc4)=C3c3ccc(O)cc3)C2C1=O (configuration not stated) | 0.02% | 0.025% | 0.8 | – | –
5 | CCOC(=O)C1C2OC(C(c3ccc(O)cc3)=C2c2ccc(O)cc2)C1C(=O)OCC (configuration not stated) | 0.021% | 0.036% | 0.58 | – | –
6 | O=S(=O)(Oc1ccc(O)cc1)C1CC2OC1C(c1ccc(O)cc1)=C2c1ccc(O)cc1 (configuration not stated) | 2.2% | 0.16% | 14 | – | –
7 | O=C1OC(=O)C2C3OC(C(c4ccccc4)=C3c3ccccc3)C12 (configuration not stated) | 0.014% | 0.02% | 0.7 | – | –
8 | O=S(=O)(c1ccccc1)C1CC2OC1C(c1ccc(O)cc1)=C2c1ccc(O)cc1 (configuration not stated) | 0.64% | 0.059% | 11 | Active | Active
9 | COC(=O)C1=C(c2ccc(O)cc2)C2OC1C(c1ccccc1)=C2c1ccccc1 (configuration not stated) | 0.012% | 0.031% | 0.39 | – | –
10 | COc1ccc(OS(=O)(=O)C2CC3OC2C(c2ccc(O)cc2)=C3c2ccc(O)cc2)cc1 (configuration not stated) | 0.32% | 0.1% | 3.3 | – | –
11 | COC(=O)C1=C(c2ccccc2)C2OC1C(c1ccccc1)=C2c1ccccc1 (configuration not stated) | 0.007% | 0.024% | 0.29 | – | –
12 | COC(=O)C1=C(C(=O)OC)C2OC1C(c1ccc(O)cc1)=C2c1ccc(O)cc1 | 0.009% | 0.006% | 1.5 | – | –
13 | O=S(=O)(c1ccccc1)C1CC2OC1C(c1cccc(O)c1)=C2c1ccc(O)cc1 (configuration not stated) | 0.069% | 0.037% | 1.9 | – | –

Second part, the molecule after the results:

Row | RBA [1] | RBA [2] | Ratio [3] | Activity [4] | Activity [5] | Structure (SMILES)
14 | 0.025% | 0.029% | 0.86 | – | – | O=S(=O)(Oc1ccc(O)cc1)[C@H]1CC2OC1C(c1ccccc1)=C2c1ccccc1 (stereo in doubt; endo)
15 | 0.98% | 0.11% | 8.9 | – | – | COc1ccc(C2=C(c3ccc(O)cc3)C3CC(S(=O)(=O)Oc4ccccc4)C2O3)cc1 (configuration not stated)
16 | – | – | – | Active | Active | O=S(=O)(Oc1ccccc1)[C@H]1CC2OC1C(c1ccc(O)cc1)=C2c1ccc(O)cc1 (stereo in doubt; exo)
17 | 0.9% | 0.21% | 4.3 | – | – | O=S(=O)(Oc1ccccc1)C1CC2OC1C(c1cccc(O)c1)=C2c1ccc(O)cc1 (configuration not stated)
18 | 0.068% | 0.12% | 0.57 | – | – | O=S(=O)(Oc1ccccc1)C1CC2OC1C(c1ccccc1)=C2c1ccccc1 (configuration not stated)
19 | 0.022% | 0.027% | 0.82 | – | – | O=S(=O)(Oc1ccc(O)cc1)[C@H]1CC2OC1C(c1ccccc1)=C2c1ccccc1 (stereo in doubt; exo)
20 | 0.008% | 0.013% | 0.62 | – | – | O=S(=O)(c1ccccc1)C1CC2OC1C(c1ccccc1)=C2c1ccccc1 (configuration not stated)
21 | 4.1% | – | – | – | – | O=S(=O)(Oc1ccccc1)[C@H]1CC2OC1C(c1ccc(O)cc1)=C2c1ccc(O)cc1 (stereo in doubt; endo)
